From ChEMBL document CHEMBL1148507, “Discovery of a novel, orally active, small molecule gonadotropin-releasing hormone (GnRH) receptor antagonist” (J Med Chem, 2006)

How the values were obtained:
[1] = biological target: Type-1 angiotensin II receptor (Homo sapiens, UniProt P30556); test: Binding affinity to human AT1 receptor
Outline: (§1)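 Selectivity panel of 54 assays (ion channels, GPCRs, monoamine transporters) run at Cerep; Ki determined for hits at 10 µM; human isoform where marked.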

[2] = biological target: 5-hydroxytryptamine receptor 2A (Homo sapiens, UniProt P28223); test: Binding affinity to human 5HT2A receptor; outline: as §1
Sequence of 5-hydroxytryptamine receptor 2A (P28223 whole entry): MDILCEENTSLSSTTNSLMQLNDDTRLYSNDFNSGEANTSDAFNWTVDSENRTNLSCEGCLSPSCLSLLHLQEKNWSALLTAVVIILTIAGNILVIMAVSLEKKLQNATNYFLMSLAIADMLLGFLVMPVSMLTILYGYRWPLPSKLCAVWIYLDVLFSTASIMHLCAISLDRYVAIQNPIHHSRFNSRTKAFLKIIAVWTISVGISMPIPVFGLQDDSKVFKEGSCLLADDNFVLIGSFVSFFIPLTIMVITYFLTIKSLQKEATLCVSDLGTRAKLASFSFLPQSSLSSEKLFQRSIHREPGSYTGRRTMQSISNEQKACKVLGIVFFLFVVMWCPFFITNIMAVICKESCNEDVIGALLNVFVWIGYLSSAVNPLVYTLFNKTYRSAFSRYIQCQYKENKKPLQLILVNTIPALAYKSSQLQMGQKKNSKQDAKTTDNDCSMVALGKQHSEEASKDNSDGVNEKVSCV

[3] = biological target: Kappa-type opioid receptor (Homo sapiens, UniProt P41145); test: Binding affinity to kappa opiate receptor; outline: as §1
[4] = Inhibition KCl-stimulated calcium channel activity
[5] = biological target: T1, Voltage-gated L-type calcium channel (Homo sapiens, UniProt Q13936+Q13698+Q01668+O60840); test: Binding affinity to DHP site of L type calcium channel; type: protein assay; outline: as §1
Cytochrome P450 2D6 = Cytochrome P450 2D6 (Homo sapiens, UniProt P10635); test: Inhibition of CYP2D6; type: ADME
Cytochrome P450 2C19 = Cytochrome P450 2C19 (Homo sapiens, UniProt P33261); test: Inhibition of CYP2C19; type: ADME
[6] = biological target: Platelet-activating factor receptor (Homo sapiens, UniProt P25105); test: Binding affinity to PAF; outline: as §1
Sequence of Platelet-activating factor receptor (P25105 whole entry): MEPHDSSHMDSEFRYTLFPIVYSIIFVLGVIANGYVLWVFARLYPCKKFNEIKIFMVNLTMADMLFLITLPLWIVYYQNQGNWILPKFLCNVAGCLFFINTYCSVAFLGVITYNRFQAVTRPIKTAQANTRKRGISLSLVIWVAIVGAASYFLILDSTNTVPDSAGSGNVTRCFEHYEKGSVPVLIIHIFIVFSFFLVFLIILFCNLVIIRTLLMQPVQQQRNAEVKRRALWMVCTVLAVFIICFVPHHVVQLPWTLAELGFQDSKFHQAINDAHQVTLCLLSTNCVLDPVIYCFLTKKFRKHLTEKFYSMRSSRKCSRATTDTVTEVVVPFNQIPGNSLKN

Cytochrome P450 1A2 = Cytochrome P450 1A2 (Homo sapiens, UniProt P05177); test: Inhibition of CYP1A2; type: ADME
[7] = biological target: T1, Voltage-gated L-type calcium channel; test: Binding affinity to L type calcium channel; type: protein assay; outline: as §1
[8] = biological target: Muscarinic acetylcholine receptor M4 (Homo sapiens, UniProt P08173); test: Binding affinity to human M4 receptor; outline: as §1
Rattus norvegicus [9] = test: Suppression of luteinizing hormone levels to below 0.12 mIU/mL in po dosed castrated Sprague-Dawley rat; type: ADME, organism-based; conditions: in vivo
Outline: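 Male SD rats (200-225 g) castrated under halothane, 14 days recovery, jugular cannulated; basal bleed then single oral dose 5.0, 20, 50 or 100 mg/kg in 0.5% CMC, n = 6/dose; serial plasma LH by coated-tube RIA, detection limit 0.12 mIU/mL; mean ± SEM.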

Rattus norvegicus [10] = test: Suppression of testosterone level to below 0.5 ng/mL castrate level for 12 hrs in po dosed gonad intact Sprague-Dawley rat; type: ADME, organism-based; conditions: in vivo
Outline: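 Single-housed intact male SD rats (300-325 g), jugular cannulated 3 days prior; basal bleed 7:00-7:30 am, then single oral dose 5.0, 25, 50 or 100 mg/kg in 0.5% CMC suspension, n = 6/dose; serial heparinized plasma; testosterone by coated-tube RIA; castrate level <0.5 ng/mL; mean ± SEM.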

Cytochrome P450 2C9 = Cytochrome P450 2C9 (Homo sapiens, UniProt P11712); test: Inhibition of CYP2C9; type: ADME
Sequence of Cytochrome P450 2C9 (P11712 whole entry): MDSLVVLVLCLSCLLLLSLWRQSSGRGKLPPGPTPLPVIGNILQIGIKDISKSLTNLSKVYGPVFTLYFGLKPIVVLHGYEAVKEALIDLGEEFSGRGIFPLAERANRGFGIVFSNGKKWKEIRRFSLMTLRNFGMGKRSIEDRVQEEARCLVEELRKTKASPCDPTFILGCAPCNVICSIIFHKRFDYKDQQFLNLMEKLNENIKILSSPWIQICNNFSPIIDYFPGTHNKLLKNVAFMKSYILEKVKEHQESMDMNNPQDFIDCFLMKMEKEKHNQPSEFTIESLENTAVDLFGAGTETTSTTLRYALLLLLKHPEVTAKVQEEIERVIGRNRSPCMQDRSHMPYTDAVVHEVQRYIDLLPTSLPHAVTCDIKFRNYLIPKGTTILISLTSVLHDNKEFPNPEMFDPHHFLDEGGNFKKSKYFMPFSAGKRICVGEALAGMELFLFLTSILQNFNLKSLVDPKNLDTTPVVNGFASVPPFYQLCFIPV

Histamine H2 receptor = Histamine H2 receptor (Homo sapiens, UniProt P25021); test: Binding affinity to H2 receptor; outline: as §1
Sequence of Histamine H2 receptor (P25021 whole entry): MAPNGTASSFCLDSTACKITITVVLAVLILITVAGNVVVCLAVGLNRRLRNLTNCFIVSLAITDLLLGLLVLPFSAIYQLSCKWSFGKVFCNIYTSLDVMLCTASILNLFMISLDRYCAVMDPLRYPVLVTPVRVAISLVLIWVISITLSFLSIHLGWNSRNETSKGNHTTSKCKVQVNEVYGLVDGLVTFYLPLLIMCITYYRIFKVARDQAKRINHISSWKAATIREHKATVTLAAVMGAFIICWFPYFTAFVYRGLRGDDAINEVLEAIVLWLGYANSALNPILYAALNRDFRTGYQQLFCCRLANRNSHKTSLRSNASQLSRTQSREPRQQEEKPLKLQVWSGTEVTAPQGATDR

[11] = biological target: 5-hydroxytryptamine receptor 2C (Homo sapiens, UniProt P28335); test: Binding affinity to human 5HT2C receptor; outline: as §1
[12] = biological target: T2, Gonadotropin-releasing hormone receptor (Rattus norvegicus, UniProt P30969); test: Antagonist activity at rat pituitary GnRH receptor assessed as inhibition of GnRH-stimulated inositol phosphate accumulation; type: functional; conditions: in the assay text read “recombinant rat” for “rat pituitary”
T2 sequence (P30969 whole entry): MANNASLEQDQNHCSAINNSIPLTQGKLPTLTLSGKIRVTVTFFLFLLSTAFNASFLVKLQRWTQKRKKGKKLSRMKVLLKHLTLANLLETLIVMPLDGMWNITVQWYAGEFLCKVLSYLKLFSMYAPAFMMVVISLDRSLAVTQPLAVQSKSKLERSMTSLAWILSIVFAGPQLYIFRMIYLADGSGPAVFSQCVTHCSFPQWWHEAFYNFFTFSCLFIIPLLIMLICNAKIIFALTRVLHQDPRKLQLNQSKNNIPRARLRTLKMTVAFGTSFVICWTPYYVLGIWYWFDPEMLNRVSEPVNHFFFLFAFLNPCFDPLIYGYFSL
Outline: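 Rat receptor functional assay run against 100 nM GnRH; total inositol phosphate accumulation measured; IC50 with Hill coefficient derived.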

[13] = Half life in Sprague-Dawley rat at 5 mg/kg, iv or 20 mg/kg, po; type: ADME, organism-based; conditions: in vivo
Outline: (§2)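 Intact male rats with indwelling jugular vein catheters, recovered overnight; single dose 5 mg/kg i.v. (5 mg/mL in 70% PEG400/30% H2O) or 20 mg/kg p.o. (20 mg/mL suspension in 0.5% CMC). Plasma by C18 HPLC, 50-70% ACN gradient in 10 mM ammonium phosphate pH 7, UV 260 nm; noncompartmental parameters; F = AUCp.o./AUCi.v.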

Substance-P receptor = Substance-P receptor (Homo sapiens, UniProt P25103); test: Binding affinity to human NK1 receptor; outline: as §1
Cytochrome P450 3A4 = Cytochrome P450 3A4 (Homo sapiens, UniProt P08684); test: Inhibition of CYP3A4; type: ADME
[14] = biological target: T2, Gonadotropin-releasing hormone receptor; test: Binding affinity to rat pituitary GnRH receptor
[15] = biological target: Muscarinic acetylcholine receptor M1 (Homo sapiens, UniProt P11229); test: Binding affinity to human M1 receptor; outline: as §1
Adenosine receptor A3 = Adenosine receptor A3 (Homo sapiens, UniProt P0DMS8); test: Binding affinity to human A3 receptor; outline: as §1
[16] = Oral bioavailability in Sprague-Dawley rat at 5 mg/kg, iv and 20 mg/kg, po; type: ADME, organism-based; conditions: in vivo; outline: as §2
[17] = biological target: Sodium-dependent dopamine transporter (Homo sapiens, UniProt Q01959); test: Binding affinity to human DA transporter; outline: as §1
Sequence of Sodium-dependent dopamine transporter (Q01959 whole entry): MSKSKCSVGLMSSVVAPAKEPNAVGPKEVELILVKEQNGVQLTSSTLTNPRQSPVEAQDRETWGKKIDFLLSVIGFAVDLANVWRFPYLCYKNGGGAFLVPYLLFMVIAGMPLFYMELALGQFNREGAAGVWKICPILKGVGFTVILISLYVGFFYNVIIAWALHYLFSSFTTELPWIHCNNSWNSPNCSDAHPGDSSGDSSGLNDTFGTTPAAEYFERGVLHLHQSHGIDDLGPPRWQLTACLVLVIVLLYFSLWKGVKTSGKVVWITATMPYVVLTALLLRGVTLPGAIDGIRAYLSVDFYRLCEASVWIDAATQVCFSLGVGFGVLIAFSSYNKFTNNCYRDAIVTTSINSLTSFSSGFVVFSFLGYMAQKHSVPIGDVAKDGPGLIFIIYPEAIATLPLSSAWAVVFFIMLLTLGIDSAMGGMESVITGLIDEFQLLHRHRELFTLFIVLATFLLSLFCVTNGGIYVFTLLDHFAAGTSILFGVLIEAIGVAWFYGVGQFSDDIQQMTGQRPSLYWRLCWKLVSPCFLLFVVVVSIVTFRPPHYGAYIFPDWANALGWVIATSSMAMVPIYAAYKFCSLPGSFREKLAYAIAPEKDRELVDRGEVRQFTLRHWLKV

[18] = biological target: Sodium-dependent serotonin transporter (Homo sapiens, UniProt P31645); test: Binding affinity to human 5HT transporter; outline: as §1
Sequence of Sodium-dependent serotonin transporter (P31645 whole entry): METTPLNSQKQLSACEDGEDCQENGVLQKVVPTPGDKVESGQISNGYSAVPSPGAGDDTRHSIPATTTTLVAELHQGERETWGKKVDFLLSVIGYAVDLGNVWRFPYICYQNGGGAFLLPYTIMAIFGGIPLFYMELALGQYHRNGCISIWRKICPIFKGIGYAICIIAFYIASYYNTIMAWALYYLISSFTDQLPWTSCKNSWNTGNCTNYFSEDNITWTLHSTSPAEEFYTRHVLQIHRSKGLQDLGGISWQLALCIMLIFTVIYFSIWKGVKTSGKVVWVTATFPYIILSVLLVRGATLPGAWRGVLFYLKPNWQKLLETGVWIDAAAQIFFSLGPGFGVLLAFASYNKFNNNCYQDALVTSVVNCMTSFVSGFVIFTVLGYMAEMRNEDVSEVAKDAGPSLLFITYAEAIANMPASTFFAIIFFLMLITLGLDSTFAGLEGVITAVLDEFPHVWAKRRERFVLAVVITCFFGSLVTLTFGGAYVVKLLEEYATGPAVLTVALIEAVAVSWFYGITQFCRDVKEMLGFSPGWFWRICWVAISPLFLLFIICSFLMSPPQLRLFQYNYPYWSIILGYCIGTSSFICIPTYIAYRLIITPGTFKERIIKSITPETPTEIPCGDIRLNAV

[19] = Volume of distribution in Sprague-Dawley rat at 5 mg/kg, iv or 20 mg/kg, po; type: ADME, organism-based; conditions: in vivo, read-out: Vdss; outline: as §2
D(3) dopamine receptor = D(3) dopamine receptor (Homo sapiens, UniProt P35462); test: Binding affinity to human D3 receptor; outline: as §1
Mu-type opioid receptor = Mu-type opioid receptor (Homo sapiens, UniProt P35372); test: Binding affinity to human mu opiate receptor; outline: as §1
Sequence of Mu-type opioid receptor (P35372 whole entry): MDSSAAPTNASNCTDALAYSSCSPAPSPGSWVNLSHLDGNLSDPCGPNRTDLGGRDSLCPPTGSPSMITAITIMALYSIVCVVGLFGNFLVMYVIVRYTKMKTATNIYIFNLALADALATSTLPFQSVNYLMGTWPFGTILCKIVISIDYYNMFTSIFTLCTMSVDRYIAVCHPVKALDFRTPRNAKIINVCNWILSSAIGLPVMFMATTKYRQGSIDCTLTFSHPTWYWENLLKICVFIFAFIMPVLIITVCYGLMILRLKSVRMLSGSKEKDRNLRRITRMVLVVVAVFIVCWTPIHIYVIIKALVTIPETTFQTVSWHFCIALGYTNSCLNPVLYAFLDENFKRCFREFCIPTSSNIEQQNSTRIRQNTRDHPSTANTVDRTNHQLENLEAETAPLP

[20] = biological target: T1, Voltage-gated L-type calcium channel; test: Binding affinity to diltiazem site of L type calcium channel; type: protein assay; outline: as §1
[21] = Clearance in Sprague-Dawley rat at 5 mg/kg, iv or 20 mg/kg, po; type: ADME, organism-based; conditions: in vivo; outline: as §2
D(4) dopamine receptor = D(4) dopamine receptor (Homo sapiens, UniProt P21917); test: Binding affinity to human D4.4 receptor; outline: as §1
Sequence of D(4) dopamine receptor (P21917 whole entry): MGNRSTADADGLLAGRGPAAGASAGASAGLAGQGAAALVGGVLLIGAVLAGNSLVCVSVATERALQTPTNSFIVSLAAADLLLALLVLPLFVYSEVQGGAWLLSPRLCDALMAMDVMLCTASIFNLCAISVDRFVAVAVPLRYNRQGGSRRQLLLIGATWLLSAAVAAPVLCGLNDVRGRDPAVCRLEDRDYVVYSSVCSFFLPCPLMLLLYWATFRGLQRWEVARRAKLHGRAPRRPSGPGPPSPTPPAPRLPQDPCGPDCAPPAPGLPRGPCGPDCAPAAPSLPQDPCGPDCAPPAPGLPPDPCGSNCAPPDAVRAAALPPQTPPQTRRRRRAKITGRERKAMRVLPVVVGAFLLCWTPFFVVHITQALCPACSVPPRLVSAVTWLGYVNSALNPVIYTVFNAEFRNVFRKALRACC

[22] = biological target: 5-hydroxytryptamine receptor 7 (Homo sapiens, UniProt P34969); test: Binding affinity to human 5HT7 receptor; outline: as §1
D(1A) dopamine receptor = D(1A) dopamine receptor (Homo sapiens, UniProt P21728); test: Binding affinity to human D1 receptor; outline: as §1
Sequence of D(1A) dopamine receptor (P21728 whole entry): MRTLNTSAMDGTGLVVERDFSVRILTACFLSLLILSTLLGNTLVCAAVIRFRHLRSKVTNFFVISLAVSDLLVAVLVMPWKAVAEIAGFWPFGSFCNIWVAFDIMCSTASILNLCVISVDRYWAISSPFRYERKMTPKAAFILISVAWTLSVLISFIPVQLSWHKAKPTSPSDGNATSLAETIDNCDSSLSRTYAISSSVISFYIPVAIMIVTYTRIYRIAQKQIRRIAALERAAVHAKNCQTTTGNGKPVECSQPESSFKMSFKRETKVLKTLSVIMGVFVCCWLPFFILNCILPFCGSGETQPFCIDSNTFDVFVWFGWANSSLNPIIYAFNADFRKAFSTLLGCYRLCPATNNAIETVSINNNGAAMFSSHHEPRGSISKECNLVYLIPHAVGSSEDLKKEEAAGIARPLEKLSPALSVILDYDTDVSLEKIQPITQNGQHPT

[23] = biological target: Sodium-dependent noradrenaline transporter (Homo sapiens, UniProt P23975); test: Binding affinity to human NE transporter; outline: as §1

Sequence of Type-1 angiotensin II receptor (P30556 whole entry, canonical isoform): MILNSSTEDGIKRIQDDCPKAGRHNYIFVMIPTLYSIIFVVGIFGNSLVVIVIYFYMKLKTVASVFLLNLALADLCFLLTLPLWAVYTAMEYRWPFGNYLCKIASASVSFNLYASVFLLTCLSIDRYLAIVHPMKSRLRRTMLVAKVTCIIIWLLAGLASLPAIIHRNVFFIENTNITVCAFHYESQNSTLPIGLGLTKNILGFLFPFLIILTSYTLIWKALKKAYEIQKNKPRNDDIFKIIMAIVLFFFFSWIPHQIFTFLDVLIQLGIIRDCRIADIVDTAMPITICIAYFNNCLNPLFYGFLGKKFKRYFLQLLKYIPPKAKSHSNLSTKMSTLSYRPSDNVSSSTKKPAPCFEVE

Structure (SMILES): COc1nc(NCCCN2CCOCC2)nc(OC)c1NC(=O)c1ccc(Oc2cc3c(cc2C)CCC3(C)C)o1
- Ki [1]: 3710 nM
- Ki [2]: 583 nM
- Ki [3]: 1960 nM
- IC50 [4]: 6300 nM
- Ki [5]: 145 nM
- IC50 (Cytochrome P450 2D6): > 30000 nM
- IC50 (Cytochrome P450 2C19): > 30000 nM
- Ki [6]: 1060 nM
- IC50 (Cytochrome P450 1A2): > 30000 nM
- Ki [7]: 145 nM
- Ki [8]: 3680 nM
- Activity (Rattus norvegicus [9]): Dose-dependent effect
- Activity (Rattus norvegicus [10]): Dose-dependent effect
- IC50 (Cytochrome P450 2C9): 3000 nM
- Ki (Histamine H2 receptor): 1220 nM
- Ki [11]: 964 nM
- IC50 [12]: 8.8 nM
- half-life [13]: 5.1 h
- Ki (Substance-P receptor): 1250 nM
- IC50 (Cytochrome P450 3A4): > 30000 nM
- Ki [14]: 0.4 nM
- Ki [15]: 4120 nM
- Ki (Adenosine receptor A3): 628 nM
- bioavailability [16]: 26%
- Ki [17]: 1800 nM
- Ki [18]: 1430 nM
- Vd [19]: 1.1 L/kg
- Ki (D(3) dopamine receptor): 1180 nM
- Ki (Mu-type opioid receptor): 1400 nM
- Ki [20]: 370 nM
- clearance [21]: 5.5 mL/min/kg
- Ki (D(4) dopamine receptor): 2510 nM
- Ki [22]: 1750 nM
- Ki (D(1A) dopamine receptor): 1620 nM
- Ki [23]: 5090 nM
